Data set [1] in a line: Mutagenicity in Saccharomyces cerevisiae D7 assessed as induction of mutagenesis by measuring forward and reverse mutations up to 0.1 mg/mL. The format is toxicity.
Data set [2] concerns the target T1, Retinoic acid receptor RXR-alpha (Homo sapiens) (UniProt P19793).
T1 sequence (whole entry): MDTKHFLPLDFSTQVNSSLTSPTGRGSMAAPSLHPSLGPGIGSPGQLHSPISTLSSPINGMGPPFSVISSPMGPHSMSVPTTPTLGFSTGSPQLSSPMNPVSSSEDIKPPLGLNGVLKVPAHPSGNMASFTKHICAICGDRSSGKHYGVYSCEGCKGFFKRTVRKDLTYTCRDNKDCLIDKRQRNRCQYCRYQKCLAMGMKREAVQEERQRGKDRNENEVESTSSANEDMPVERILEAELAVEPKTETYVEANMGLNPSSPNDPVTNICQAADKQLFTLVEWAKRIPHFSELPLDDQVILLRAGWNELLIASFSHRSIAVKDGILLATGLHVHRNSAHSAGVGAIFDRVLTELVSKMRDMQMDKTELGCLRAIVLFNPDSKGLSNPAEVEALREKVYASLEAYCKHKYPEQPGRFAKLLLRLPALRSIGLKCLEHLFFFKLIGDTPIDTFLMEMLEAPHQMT
Kind of data set: Agonist activity at human RXRalpha expressed in human HCT116 cells assessed as increase in RXRE-mediated transcription at 1000 nM incubated for 24 hrs by RXRE luciferase reporter gene assay relative to bexarotene. The format is cell-based. Summed up: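 HCT-116 cells (80,000/well) co-transfected for 24 h with 250 ng RXRE-luciferase reporter (DR1 element from the rat cellular retinol binding protein II gene), 25 ng pSG5-human RXRα and 20 ng renilla. Dosed 24 h at 25, 100 or 1000 nM final; ethanol or DMSO vehicle 0.1%. Dual-luciferase read-out. Three independent assays in triplicate; bexarotene = 100%.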
In general terms: In a reporter assay the amount or activity of a reporter protein is the signal.

The test system of data set [3] is HuT78. Kind of data set: Growth inhibition of human HUT78 cells at 200 nM incubated for 72 hrs by MTS assay relative to bexarotene. The class given is functional. Particulars: HuT78, 72 h, read-out: GI. Summed up: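 Hut78 cells in RPMI with 10% FBS at 37°C, 5% CO2. Plated 7,500 cells/well and immediately dosed at 200 nM for 72 h. MTS read at A490; percent inhibition with media control set to 0.0, compared with bexarotene set to 100%. Mean of three independent experiments.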

Data set [4] addresses Retinoid X receptor (Homo sapiens) (UniProt P28702+P48443+P19793). Briefly: Agonist activity at human RXR binding domain and activation domain expressed in human HCT116 cells assessed as rexinoid activity at 100 nM incubated for 24 hrs by luciferase reporter gene based mammalian two-hybrid assay relative to bexarotene. The class given is cell-based. Summed up: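 HCT-116 cells plated overnight (80,000/well, DMEM with 10% FBS), co-transfected for 24 h with human RXR binding-domain (bait) and activation-domain (prey) vectors, pFR-Luc Gal4 reporter and renilla control. Treated 24 h at 25, 100 or 1000 nM final; vehicle ethanol or DMSO 0.1%. Dual-luciferase read-out. Three independent assays in triplicate; bexarotene set to 100%.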

The species named for data set [5] is Homo sapiens. Briefly: Selectivity index, ratio of agonist activity at human RARalpha expressed in HEK293 cells assessed as increase in RARE-mediated transcription relative to bexarotene to agonist activity at human RXRalpha expressed in human HCT116 cells assessed as increase in RXRE-mediated transcription relative to bexarotene. The class given is cell-based. The method in brief:
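HEK293 cells (60,000/well) transfected for 24 h with 250 ng pTK-DR5(X2)-Luc, 25 ng human RARα and 20 ng renilla. Treated 24 h at 100 nM; activity expressed as a percentage of all-trans-retinoic acid. This RARE activity is divided by 100 nM RXRE activity, with the bexarotene ratio set to 1.0.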

Data set [6] has as its target T2, Retinoic acid receptor RXR-alpha/oxysterols receptor LXR-alpha (Homo sapiens, UniProt P19793+Q13133).
T2 sequence (P19793 whole entry): T1 sequence (whole entry)
T2 sequence (Q13133 whole entry): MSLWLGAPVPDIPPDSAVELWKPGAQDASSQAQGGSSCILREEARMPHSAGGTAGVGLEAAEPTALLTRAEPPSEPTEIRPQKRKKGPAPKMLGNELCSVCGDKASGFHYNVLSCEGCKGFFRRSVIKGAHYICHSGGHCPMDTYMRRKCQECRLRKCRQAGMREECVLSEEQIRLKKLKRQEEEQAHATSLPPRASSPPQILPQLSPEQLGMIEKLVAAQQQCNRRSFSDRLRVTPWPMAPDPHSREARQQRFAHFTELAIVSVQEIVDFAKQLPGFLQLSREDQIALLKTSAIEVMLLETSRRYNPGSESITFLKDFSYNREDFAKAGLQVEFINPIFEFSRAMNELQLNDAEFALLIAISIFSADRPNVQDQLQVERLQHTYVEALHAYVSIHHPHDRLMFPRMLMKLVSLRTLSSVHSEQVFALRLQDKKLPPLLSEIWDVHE
Kind of data set: Agonist activity at human RXRalpha/LXRalpha expressed in human HCT116 cells assessed as reduction in SREBP-mediated transcription activity at 100 nM incubated for 24 hrs by luciferase reporter gene assay relative to bexarotene. The format is cell-based. On the set-up: scale not given: the % may be the effect or the level left. The settings on record: 0.1 µM. The method in brief: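 HCT116 cells co-transfected for 24 h with 100 ng pBP1c(6500)-Luc (about 6500 bp murine SREBP-1c promoter), 10 ng human LXRα and 20 ng renilla. Treated 24 h with compound at 100 nM, alone or with 100 nM TO901317. Luciferase output. Three independent assays in triplicate; bexarotene = 100%.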

The nature of data set [7]: Lipid risk index, ratio of agonist activity at human RXRalpha/LXRalpha expressed in human HCT116 cells assessed as reduction in SREBP-mediated transcription activity to agonist activity at human RXRalpha expressed in human HCT116 cells assessed as increase in RXRE-mediated transcription. Summed up: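 Lipid risk index: SREBP-promoter luciferase activity (HCT116, LXRα-transfected, 100 nM compound with or without 100 nM TO901317, 24 h) divided by RXRE activity at 100 nM. The SREBP:RXRE ratio for bexarotene is set to 1.0.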

The source made the active and inactive calls. The rule behind the calls is not given here.

Sequence of Retinoid X receptor (Homo sapiens) (P28702 whole entry, looked up, one chain of several, the tested form may be a part): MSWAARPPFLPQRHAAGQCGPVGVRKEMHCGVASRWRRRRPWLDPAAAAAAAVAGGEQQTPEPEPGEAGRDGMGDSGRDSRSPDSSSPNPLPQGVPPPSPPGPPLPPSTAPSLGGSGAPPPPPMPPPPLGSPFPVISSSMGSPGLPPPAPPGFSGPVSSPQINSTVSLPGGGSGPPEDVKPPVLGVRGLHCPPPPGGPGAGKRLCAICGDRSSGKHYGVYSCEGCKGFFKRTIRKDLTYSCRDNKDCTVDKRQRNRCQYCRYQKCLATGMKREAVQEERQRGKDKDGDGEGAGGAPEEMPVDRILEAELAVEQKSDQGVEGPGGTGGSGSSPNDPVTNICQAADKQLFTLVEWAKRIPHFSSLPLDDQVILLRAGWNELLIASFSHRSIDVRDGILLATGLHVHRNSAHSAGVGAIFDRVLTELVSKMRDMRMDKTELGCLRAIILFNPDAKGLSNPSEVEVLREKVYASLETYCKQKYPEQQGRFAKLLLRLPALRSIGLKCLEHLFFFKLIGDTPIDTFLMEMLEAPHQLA
Sequence of Retinoid X receptor (Homo sapiens) (P48443 whole entry, looked up, one chain of several, the tested form may be a part): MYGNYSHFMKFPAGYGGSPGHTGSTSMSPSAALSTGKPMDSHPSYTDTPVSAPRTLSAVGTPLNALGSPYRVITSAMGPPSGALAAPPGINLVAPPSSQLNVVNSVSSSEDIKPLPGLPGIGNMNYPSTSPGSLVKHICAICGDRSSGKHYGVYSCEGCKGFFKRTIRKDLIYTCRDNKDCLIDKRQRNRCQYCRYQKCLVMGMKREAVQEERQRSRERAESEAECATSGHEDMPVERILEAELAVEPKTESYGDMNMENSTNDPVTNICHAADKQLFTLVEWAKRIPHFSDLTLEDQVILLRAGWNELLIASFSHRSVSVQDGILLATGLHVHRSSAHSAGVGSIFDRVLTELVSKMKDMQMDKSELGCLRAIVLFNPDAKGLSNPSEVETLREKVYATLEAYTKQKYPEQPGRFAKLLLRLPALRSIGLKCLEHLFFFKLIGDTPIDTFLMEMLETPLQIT

Regarding `CCN(c1ncc(C(=O)O)cn1)c1cc2c(cc1C)C(C)(C)CCC2(C)C`, the Activity entry was “Non-Toxic” in data set [1], 20 to 43% in data set [2], 135 to 146% in data set [4] and “Active” in data set [6]. Moreover, the inhibition of growth at 0.2 µM in data set [3] lay within 55 to 80%. Further, the Ratio was 0.35 to 0.37 in data set [5] and 0.49 - 0.51 in data set [7].

Consider `CCN(c1ccc(C(=O)O)c(F)c1)c1cc2c(cc1C)C(C)(C)CCC2(C)C`, for which the Activity entry in data set [1] was “Non-Toxic”; in data set [6], 54 to 79%. Besides, the result in data set [2] and in data set [4] was Active. Besides, the inhibition of growth at 0.2 µM in data set [3] lay within 55 to 80%. Besides, the Ratio in data set [5] was 0.35 to 0.37; in data set [7], 0.48 - 0.65.

Turning to `CCN(c1ccc2c(c1)C(C)(C)CCC2(C)C)c1cnc(C(=O)O)cn1`, the Activity entry is “Non-Toxic” in data set [1], 20 to 43% in data set [2] and 54 to 79% in data set [6]. The inhibition of growth at 0.2 µM in data set [3] was in the range of 35 to 51%. The fold change (FC) in data set [4] (in the assay text read “relative to activity at 25 nM” for “relative to bexarotene”) was 5 to 16. Further, the figures for the Ratio in data set [5] and in data set [7] were more than 0.5 and 0.48 - 0.65, respectively.

Regarding `CCN(c1ccc2c(c1)C(C)(C)CCC2(C)C)c1ccc(C(=O)O)cn1`, the Activity result in data set [1] is “Non-Toxic”; in data set [2] it was 20 to 43%; in data set [4], 135 to 146%; in data set [6] it was “Active”. Besides, the inhibition of growth at 0.2 µM in data set [3] was more than 85%. In addition, the values for the Ratio in data set [5] and in data set [7] were more than 0.5 and 0.49 - 0.51, respectively.

For `CCN(c1ccc(C(=O)O)cc1)c1cc2c(cc1C)C(C)(C)CCC2(C)C`, the Activity result in data set [1] was “Non-Toxic”; in data set [6] it was 54 to 79%. Besides, the outcome in data set [2] and in data set [4] was Active. Further, the inhibition of growth at 0.2 µM in data set [3] was in the range of 35 to 51%. For the same compound, the Ratio in data set [5] was 0.35 to 0.37; in data set [7] it was 0.48 - 0.65.

As for `CCN(c1ccc(C(=O)O)c(F)c1)c1ccc2c(c1)C(C)(C)CCC2(C)C`, the results for the Activity entry in data set [1] and in data set [6] were “Non-Toxic” and 54 to 79%, respectively. For the same compound, the result in data set [2] and in data set [4] was Active. Further, the inhibition of growth at 0.2 µM in data set [3] lay within 35 to 51%. Moreover, the Ratio in data set [5] was 0.35 to 0.37; in data set [7], 0.48 - 0.65.
